Results gathered from unrelated publications.
Lines come from different studies, so protocols differ.

| SMILES | species | sample | route | dose | notes | Cmax |
| --- | --- | --- | --- | --- | --- | --- |
| CCOC(=O)c1c(NC(=O)CNC(C)C)sc2c1CCCCC2 | male mouse | plasma | intraperitoneal | 5 mg/kg | single dose | 193 ng/mL |
| COc1cc(C2C3=C(COC3=O)N(CCO)c3cc4c(cc32)CCC4)cc(OC)c1OC (stereo not drawn) | female C57BL/6 mouse | plasma | intraperitoneal | 50 mg/kg |  | 1040 ng/mL |
| OCc1nc2ccc(NCc3ccc(C(F)(F)F)cc3)cc2[nH]1 | male BALB/c mouse | plasma | intravenous | 1 mg/kg |  | 378 ng/mL |
| Cc1ccc(OCC(=O)N[C@@H](Cc2c[nH]c3ccccc23)C(=O)OC(C)C)cc1 | male Sprague-Dawley mouse | plasma | intravenous | 10 mg/kg |  | 1840 ng/mL |
| Cc1nc2ccc(OCc3ccc(C(F)(F)F)cc3)cc2[nH]1 | male BALB/c mouse | plasma | oral | 10 mg/kg |  | 5890 ng/mL |
| COCC(=O)N1CCc2[nH]c3c(Cl)c(Cl)ccc3c2[C@@H]1C | C57BL/6 mouse | blood | oral | 20 mg/kg |  | 3470 nM |
| CC(C)(C)c1sc2ncnc(Oc3c(F)cccc3OC(F)(F)F)c2c1-c1ccc(Cl)cc1 | mouse | plasma | intravenous | 1 mg/kg | single dose | 2560 ng/mL |
| Cc1ncsc1-c1ccc([C@H](C)NC(=O)[C@@H]2C[C@@H](O)CN2C(=O)[C@@H](NC(=O)CCCCCCCCC(=O)N2CCC(n3cc(-c4ccc5c(c4)CCN5C(=O)Cc4cccc(OC(F)(F)F)c4)c4c(N)ncnc43)CC2)C(C)(C)C)cc1 | male C57BL/6 mouse | plasma | intravenous | 1 mg/kg |  | 3420 ng/mL |
| O=C1CCC(N2Cc3cc(C4CCN(Cc5ccccc5)CC4)ccc3C2=O)C(=O)N1 (stereo not drawn) | male CD-1 mouse | plasma | intravenous | 1 mg/kg |  | 204 ng/mL |
| NCc1ccc(-c2nn(Cc3ccccc3)c3ccccc23)o1 | male CD-1 mouse | plasma | oral | 10 mg/kg |  | 395 ng/mL |
| Cc1cc(-c2ccnc3[nH]cc(F)c23)cc(F)c1[C@@]1(O)[C@H](C)CN(C(=O)CN)C[C@@H]1C | male CD-1 mouse | plasma | oral | 3 mg/kg |  | 1260 ng/mL |
| OCc1ccc(-c2nn(Cc3ccccc3)c3ccccc23)o1 | male CD-1 mouse | plasma | oral | 10 mg/kg |  | 220 ng/mL |
| Cc1ncsc1-c1ccc([C@H](C)NC(=O)[C@@H]2C[C@@H](O)CN2C(=O)[C@@H](NC(=O)CCCCCCCCCCC(=O)NCCCn2cc(-c3ccc4c(c3)CCN4C(=O)Cc3cccc(OC(F)(F)F)c3)c3c(N)ncnc32)C(C)(C)C)cc1 | mouse | plasma | intravenous | 1 mg/kg |  | 2330 ng/mL |
| COC1=CC(c2ccc[nH]2)=N/C1=C\c1[nH]c(Cc2ccc(OC(F)(F)F)cc2)cc1Cc1ccc(OC(F)(F)F)cc1 | male CD-1 mouse | liver | oral | 40 mg/kg | single dose | 20300 ng/mL |
| Cc1ncsc1-c1ccc([C@H](CC(=O)N2CC3(C2)CN(c2ccc(C#Cc4ccc(C(=O)N5CCC(n6cc(-c7ccc8c(c7)CCN8C(=O)Cc7cccc(OC(F)(F)F)c7)c7c(N)ncnc76)CC5)cc4)cn2)C3)NC(=O)[C@@H]2C[C@@H](O)CN2C(=O)[C@@H](NC(=O)C2(F)CC2)C(C)(C)C)cc1 | male C57BL/6 mouse | plasma | intravenous | 1 mg/kg |  | 19000 ng/mL |
| CC[C@H](C)[C@H](NC(=O)[C@H](CCC(=O)O)NC(=O)[C@H](CO)NC(=O)[C@@H](NC(=O)[C@@H](N)CO)C(C)C)C(=O)N[C@@H](CCC(N)=O)C(=O)N[C@@H](CC(C)C)C(=O)N[C@@H](CCSC)C(=O)N[C@@H](Cc1cnc[nH]1)C(=O)N[C@@H](CC(N)=O)C(=O)N[C@@H](CC(C)C)C(=O)NCC(=O)N[C@@H](CCCCN)C(=O)N[C@@H](Cc1cnc[nH]1)C(=O)N[C@@H](CC(C)C)C(=O)N[C@@H](CC(N)=O)C(=O)N[C@@H](CO)C(=O)N[C@@H](CCSC)C(=O)N[C@@H](CCC(=O)O)C(=O)N[C@@H](CCCNC(=N)N)C(=O)N[C@H](C(=O)N[C@@H](CCC(=O)O)C(=O)N[C@@H](Cc1c[nH]c2ccccc12)C(=O)N[C@@H](CC(C)C)C(=O)N[C@@H](CCCNC(=N)N)C(=O)N[C@@H](CCCCN)C(=O)N[C@@H](CCCCN)C(=O)N[C@@H](CC(C)C)C(=O)N[C@@H](CCC(N)=O)C(=O)N[C@@H](CC(=O)O)C(=O)N[C@H](C(=O)N[C@@H](Cc1cnc[nH]1)C(=O)N[C@@H](CC(N)=O)C(=O)N[C@@H](Cc1ccccc1)C(N)=O)C(C)C)C(C)C | female CD-1 mouse | serum | intravenous | 10 nmol/kg |  | 8 nM |
| NCc1ccc(-c2nn(Cc3ccncc3)c3ccccc23)o1 | male CD-1 mouse | plasma | intraperitoneal | 30 mg/kg |  | 1150 ng/mL |
| Cc1cc(-c2ccnc3[nH]cc(F)c23)cc(F)c1[C@@]1(O)[C@H](C)CN(C2CCS(=O)(=O)CC2)C[C@@H]1C | male CD-1 mouse | plasma | intravenous | 1 mg/kg |  | 1620 ng/mL |
| COC1=CC(c2ccc[nH]2)=N/C1=C\c1cc(Cc2ccc(OC(F)(F)F)cc2)c(C)[nH]1.Cl | male CD-1 mouse | liver | oral | 40 mg/kg | single dose | 2660 ng/mL |
| Cc1ccc(N(c2ccc(NC(=O)CN(C)c3ccccc3N3CCCC3=O)cc2)C(C)C)cc1 | male CD-1 mouse | plasma | oral | 20 mg/kg |  | 1000 ng/mL |
| CN(C)C(=O)c1cc2cnc(Nc3ccc(-c4ccc5c(=O)cc(N6CCOCC6)oc5c4)cc3)nc2n1C1CCCC1.Cl | BALB/c mouse | plasma | intravenous | 2 mg/kg |  | 3690 ng/mL |
